# Bioassay records deposited in PubChem by Broad Institute.
# esBAF inh: Bmi1 luciferase reporter increase in mESCs, primary screen, esBAF inhibitor project, mouse ES cells, Bmi1 luciferase knock-in, single point. reporter increase, % at 12.5 µM. 24 h; 100% = twice the neutral-well signal. hit rate 2% among 350,000; in the data active = activation above about 40%; inconclusive = no clear call, values can overlap the other calls;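 also: 0% = median of the plate's neutral control wells and 100% = double that signal; a rise in the Bmi1 reporter signal indicates esBAF inhibition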
# Wnt act: Wnt/beta-catenin pathway activators, primary screen, cell-based, plate reader, single point; Wnt/beta-catenin reporter cell assay, activator; activation, % at 9.35 µM; hit rate 1.2% among 300,000; in the data active = activation above about 30%, passing the limit was not always enough; inconclusive = no clear call, values can overlap the other calls;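 also: 0% = neutral control wells and 100% = positive control wells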
# Vif inh: HIV Vif self-association inhibitors, primary screen, imaging, HEK293T, single point; HEK293T cells, Vif self-association by quenched fluorescence, 24 h; inhibition, % at 7.49 µM; hit rate 0.35% among 340,000; in the data active = inhibition above about 50%, passing the limit was not always enough; inconclusive = no clear call, values can overlap the other calls; inactive = below about 31%
# Xi reactivation: activators of inactive X chromosome reactivation, primary screen, imaging, XiGFP fibroblasts, GFP high-content imaging, set 2; AID 743238, 2013; hit rate 0.055% among 360,000; activation, % at 7.58 µM; XiGFP mouse fibroblasts, % GFP-positive cells imaging, 3 d; cells co-treated with 5-aza-dC sensitizer; scaled so ellipticine positive control = 100%;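 active = mean normalized replicate activation at least 10% and every replicate at or above 10%; inconclusive = only one of the two criteria met; inactive = mean below 10% and not all replicates reach 10%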;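 also: 0% = median of on-plate neutral control wells and 100% = ellipticine 6 µM median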
#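 Schedule: 3 d treatment, 15 min room-temperature fixation; system: 68-5-11 XiGFP fibroblast line; buffer or medium: DMEM plus 5-aza-dC sensitizer; control set: ellipticine 6 µM positive control; compound: one concentration, pinned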
# MITF act: activators of MITF-driven TRPM1 promoter reporter, primary screen, cell-based, SK-MEL-5, luciferase, single point. activation, % at 12.5 µM. SK-MEL-5 TRPM1-promoter luciferase, 24 h; % of positive control, neutral wells = 0. hit rate 0.75% among 300,000. AID 588334, 2011;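 active = mean activation of at least 80% with every replicate also reaching 80%; inconclusive = mean reaches 80% but some replicate falls short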;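 also: 0% = neutral control wells and 100% = parthenolide positive control wells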
# Starred values were filed as active, the others as inactive; ? = inconclusive; nt = no result shown. Hits are enriched below; roughly 2.6% of the tested compounds scored in any of these assays.
SMILES,esBAF inh,Wnt act,Vif inh,Xi reactivation,MITF act
COC(=O)c1sc(NC(=O)C(C)c2ccccc2)nc1C (centres undefined),-7,nt,-19,0,29
Nc1nc(-c2ccc3c(c2)CCO3)cs1,nt,34*,-4,0,52
Clc1ccc(C2=NNC(=NCc3ccccc3)SC2)cc1,nt,5,-7,0,54
COc1ccc(CNC(=S)Nc2cccc(Cl)c2)cc1,8,7,53*,0,nt
O=C(Nc1ccccc1Cl)c1cccc(COc2cc(Cl)ccc2Cl)c1,nt,38*,7,nt,45
CC(O)CC(=O)O (centres undefined),-1,1,-5,nt,5
CCOc1ccc2[nH]cc(C(=O)NCc3ccccc3)c(=O)c2c1,17,-1,-25,0,7
Cc1ccc(C)c(CNC(=O)Nc2ccccc2)c1,51*,3,0,0,86*
O=C(Nc1ccccn1)c1ccc(NC(=O)c2ccco2)cc1,17,nt,-5,nt,86*
C[C@@H]1CN([C@@H](C)CO)C(=O)c2cccc(NC(=O)Nc3cccc4ccccc34)c2O[C@H]1CN(C)S(C)(=O)=O,-7,nt,nt,0,nt
Cc1ccc(N/C=C2/Sc3ccccc3NC2=O)cc1,nt,37*,-2,0,56
CC(=O)c1sc(NC(=O)c2ccco2)nc1-c1ccccc1,62*,nt,-3,nt,67
C[C@H](CO)N1C[C@H](C)[C@H](CN(C)C(=O)Nc2ccccc2F)OCc2cn(nn2)CCCC1=O,-2,nt,nt,0,nt
O=C(Nc1sc2c(c1C(=O)O)CCCC2)c1cccc(Cl)c1,73*,26,-19,0,3
Cc1ccc(NC(=O)c2noc3c2CCC3)cc1C,nt,33*,1,0,47
Nc1c(-c2cccc(Cl)c2)cnn1-c1cccc(C(F)(F)F)c1,28,nt,0,nt,nt
c1ccc(SCc2nc3ccccc3[nH]2)cc1,nt,nt,-2,nt,64
Cc1nn(-c2ccccc2)nc1C(=O)NN,4,36*,-4,0,0
O=C(CSc1ncccn1)NC(=O)Nc1ccc2c(c1)OCCO2,31,5,60*,0,52
COc1ccc(-c2cc3ccccc3oc2=O)cc1NC(=O)c1ccc(Br)o1,-7,nt,6,nt,53
Cc1cccnc1NC(=O)Nc1ccc(Cl)cc1,71*,0,0,0,30
CC(C)Cn1cnc2c(SCc3ccccc3Cl)nc(N)nc21,55*,1,-3,0,26
CO[C@H]1CC[C@H]2CCN(C)C(=O)[C@@H](C)[C@@H](OC)CN(C)C(=O)c3cc(C#N)ccc3OC[C@@H]1O2,-3,nt,nt,0,nt
O=C(Nc1cccc(Cl)c1Cl)c1csc([C@@H]2O[C@H](CO)[C@@H](O)[C@H]2O)n1,50*,19,-6,0,nt
Cc1cccc(NC(=O)/C=C/c2cccs2)n1,20,nt,-7,nt,104*
SMILES,esBAF inh,Wnt act,Vif inh,Xi reactivation,MITF act
COC(=O)c1ccc(NC(=O)NC2CCCCC2)cc1,nt,nt,-1,0,57
O=C(Nc1nc2cc3c(cc2s1)OCO3)C1CC1,nt,0,-8,0,64
Cc1cc(C)n(C(=O)CNc2ccc(C)c(C)c2)n1,63*,nt,1,nt,2
CC(=O)Nc1cccc(NC(=O)c2cc3ccccc3o2)c1,nt,51*,-2,nt,?
Cc1noc(C)c1NC(=O)N(C)C[C@H]1Oc2c(NS(=O)(=O)c3ccccc3)cccc2C(=O)N([C@H](C)CO)C[C@@H]1C,nt,nt,nt,-1,nt
Cc1cc(-c2nnc(SCC(=O)Nc3ccc(Cl)cn3)n2N)n[nH]1,-7,-1,55*,0,7
Cc1noc(C)c1S(=O)(=O)Nc1ccc2c(c1)C(=O)N([C@H](C)CO)C[C@H](C)[C@@H](CN(C)Cc1ccccc1)OCCCC[C@H](C)O2,-4,nt,nt,0,nt
O=C(O)c1cccc(NN=C2c3ccccc3-c3ccccc32)c1,nt,0,5,1,16
Cc1nnc(NC(=O)CCCN2C(=O)c3ccccc3C2=O)s1,-1,-1,11,nt,-7
C/C(=N\Nc1nc(C)cc(-c2ccccc2)n1)c1ccccc1,63*,0,-11,0,nt
Cc1occc1C(=O)N/N=C/C1=C(N2CCOCC2)C(=C/c2ccc(Cl)cc2Cl)/CC1,nt,-4,133*,0,-4
O=C(Nc1cnn(Cc2ccc(F)cc2)c1)c1cnccn1,42*,nt,nt,nt,7
C[C@@H]1CN([C@H](C)CO)C(=O)c2cccc(NS(=O)(=O)c3ccccc3)c2O[C@H]1CN(C)C(=O)Nc1ccc2c(c1)OCO2,12,nt,nt,0,nt
COCC(=O)N1CC2(CN(Cc3nccs3)C2)c2c(n(C)c3cc(OC)ccc23)[C@H]1CO,nt,nt,nt,0,nt
Cc1ccc(-c2nc(N)n(C(=O)c3cccnc3)n2)cc1,43*,9,-5,nt,nt
CC(C)[C@@H]1COCn2nncc2CC[C@H](Cc2ccc(-c3ccccc3)cc2)C(=O)N1,nt,nt,nt,0,nt
[O-]/[N+](=C\c1ccco1)c1ccc(Cl)cc1,88*,26,-4,0,58
COc1ccc(CC(=O)OCC(=O)Nc2cccc(Br)c2)cc1,nt,-4,74*,0,4
Cc1ccc(S(=O)(=O)Nc2cccc3c2O[C@H](CN(C)C(=O)Nc2ccc4c(c2)OCO4)[C@@H](C)CN([C@H](C)CO)C3=O)cc1,49*,nt,nt,0,nt
Cc1ccc(CNC(=O)Nc2ccccc2)cc1,46*,21,12,nt,?
COc1ccc(NC(=O)N(C)C[C@H]2OCCCC[C@H](C)Oc3ccc(NS(=O)(=O)c4ccc(OC)cc4)cc3C(=O)N([C@H](C)CO)C[C@@H]2C)cc1,5,nt,nt,0,nt
CN1CCN(C(=O)C[C@H]2CC[C@H]3[C@H](COc4ccc(NC(=O)c5ccc(F)c(F)c5)cc4C(=O)N3C)O2)CC1,2,nt,nt,0,nt
CSc1ccccc1-c1nnc(-c2ccc(Cl)cc2Cl)o1,nt,nt,6,nt,78
Cc1ccc(C(=O)NCC(=O)NCCCc2ccccc2)s1,-1,-1,6,0,-5
CCCNC(=O)N1CC2(CN(CC3CCOCC3)C2)c2c(n(C)c3cc(OC)ccc23)[C@@H]1CO,nt,nt,nt,1,nt
O=C(COC(=O)c1cccc(-n2cnnn2)c1)c1ccccc1,-2,1,2,0,11
CC(=O)c1c(C(C)=O)c(C)n(-c2cccc([N+](=O)[O-])c2)c1C,nt,-2,-6,0,12
O=C(Nc1nc(-c2ccccc2)ns1)c1ccncc1,nt,?,-3,0,13
CCc1ccc(NC(=O)c2ccc3c(c2)CCN3S(C)(=O)=O)cc1,29,-5,nt,0,nt
CC(=O)c1ccc(OCc2cc(C(=O)N3CC[C@@H]4CCCC[C@H]4C3)no2)cc1,69*,37*,-2,0,73
